One assay relates to Trypanosoma cruzi. Description: Trypanocidal activity against Trypanosoma cruzi Tulahuen C4 trypomastigotes infected in mouse macrophage by reporter dye assay. The class given is functional, organism-based.
The test system of another assay is Leishmania donovani. Description: Antileishmanial activity against Leishmania donovani MHOMET-67/L82 amastigotes infected in mouse macrophage by reporter dye assay. Type of assay: functional, organism-based.
Assay [1] relates to Trypanosoma brucei rhodesiense. The assay is described as follows: Trypanocidal activity against Trypanosoma brucei rhodesiense STIB 900 […] by reporter dye assay. The class given is functional, organism-based.
A further assay relates to Plasmodium falciparum. The assay is described as follows: Antiplasmodial activity against chloroquine and pyrimethamine-resistant Plasmodium falciparum K1 […] by reporter dye assay. Type of assay: functional, organism-based.
The nature of assay [2]: Cytotoxicity against HEK293T cells after 16 hrs by alamar blue staining. Type of assay: cell-based. The following applies: Homo sapiens, HEK-293T. An outline of the steps: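 HEK 293T cells were seeded at 3×10^4/well in DMEM with 10% newborn bovine serum, 2 mM L-glutamax and 1% penicillin-streptomycin, and left to adhere for 3 h at 37°C under 5% CO2. Medium with serial drug dilutions (500 to 0.24 μM in the added medium) was then given for 16 h. Resazurin followed for a further 24 h, read by fluorescence (ex 530/em 590 nm). IC50 values came from ≥3 independent experiments.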
A general note: Alamar Blue is a resazurin reagent that responds to reducing activity.

A further assay deals with L6. Description: Cytotoxicity against rat L6 cells. Type of assay: cell-based.

Some results are limits rather than exact numbers.

With `OC[C@H]1O[C@@H](n2cnc3c(NC4CCCC4)nc(NCCc4cnc[nH]4)nc32)[C@H](O)[C@@H]1O`, the IC50 in the assay with Trypanosoma cruzi was less than 30 µM; with Leishmania donovani, less than 30 µM; in assay [1], 37.8 µM; in the assay on Plasmodium falciparum it was more than 10 µM.

For `OC[C@H]1O[C@@H](n2cnc3c(NC4CCCC4)nc(NC4CCCCC4)nc32)[C@H](O)[C@@H]1O`, the IC50 was determined as 0.49 µM in assay [1], 228 µM in assay [2] and 9.05 µM in the assay on Plasmodium falciparum.

In the case of `COc1nc(Nc2ccccc2)c2ncn([C@@H]3O[C@H](CO)[C@@H](O)[C@H]3O)c2n1`, the IC50 is less than 30 µM with Trypanosoma cruzi, less than 30 µM in the assay on Leishmania donovani, 83.3 µM in assay [1] and more than 10 µM in the assay with Plasmodium falciparum.

In the case of `OC[C@H]1O[C@@H](n2cnc3c(NCc4cccc(I)c4)nc(NCCOCc4ccccc4)nc32)[C@H](O)[C@@H]1O`, the IC50 with Trypanosoma cruzi is less than 30 µM; with Leishmania donovani, less than 30 µM; in assay [1] it was 27 µM; with Plasmodium falciparum, more than 10 µM.

For the molecule `CCN(CC)CCCC(C)Nc1ccnc2cc(Cl)ccc12` (stereo not drawn) [CHLOROQUINE], the IC50 in the assay with Trypanosoma cruzi and in the assay on Leishmania donovani was less than 30 µM throughout.

For the molecule `OC[C@H]1O[C@@H](n2cnc3c(NCCC(c4ccccc4)c4ccccc4)nc(NCCC4CNc5ccccc54)nc32)[C@H](O)[C@@H]1O` (stereo partly drawn), the IC50 in the assay on Trypanosoma cruzi is less than 30 µM; with Leishmania donovani, less than 30 µM; in assay [1], 25.1 µM; in the assay on Plasmodium falciparum, 1.83 µM.

In the case of `Nc1nc(N)nc(Nc2ccc([As]3SCC(CO)S3)cc2)n1` (stereo not drawn) [MELARSOPROL], the IC50 is less than 30 µM in the assay with Trypanosoma cruzi, less than 30 µM in the assay on Leishmania donovani and 0.0056 µM in assay [1].

For the molecule `OC[C@H]1O[C@@H](n2cnc3c(Nc4ccccc4)nc(NCCOCc4ccccc4)nc32)[C@H](O)[C@@H]1O`, the IC50 is 53.8 µM in the assay on L6; less than 30 µM with Trypanosoma cruzi; less than 30 µM in the assay on Leishmania donovani; 8.43 µM in assay [1]; 7.38 µM in the assay with Plasmodium falciparum.

In the case of `OC[C@H]1O[C@@H](n2cnc3c(NC4CCCC4)nc(NC4CCCCCC4)nc32)[C@H](O)[C@@H]1O`, the IC50 in assay [1] stood at 3.06 µM; in assay [2] it was 167 µM; in the assay on Plasmodium falciparum it was 6.79 µM.

For `OC[C@H]1O[C@@H](n2cnc3c(NC4CCCCC4)nc(NC4CCCC4)nc32)[C@H](O)[C@@H]1O`, the IC50 is 0.71 µM in assay [1], more than 500 µM in assay [2] and more than 10 µM in the assay on Plasmodium falciparum.

Regarding `OC[C@H]1O[C@@H](n2cnc3c(N4CCCCC4)nc(NC4CCCC4)nc32)[C@H](O)[C@@H]1O`, the IC50 is 11.2 µM in assay [1] and more than 10 µM in the assay on Plasmodium falciparum.

For the molecule `OC[C@H]1O[C@@H](n2cnc3c(NC4CCCC4)nc(NCCOCc4ccccc4)nc32)[C@H](O)[C@@H]1O`, the IC50 with L6 was 78.8 µM; in the assay with Trypanosoma cruzi, less than 30 µM; with Leishmania donovani it was less than 30 µM; in assay [1] it was 4.19 µM; in the assay with Plasmodium falciparum, more than 10 µM.

On to `COc1nc(NCc2cccc(I)c2)c2ncn([C@@H]3O[C@H](CO)[C@@H](O)[C@H]3O)c2n1`, for which the IC50 in the assay with Trypanosoma cruzi was less than 30 µM; in the assay with Leishmania donovani it was less than 30 µM; in assay [1] it was 26.7 µM; in the assay on Plasmodium falciparum, more than 10 µM.

Take `OC[C@H]1O[C@@H](n2cnc3c(NCc4cccc5ccccc45)nc(NCCC(c4ccccc4)c4ccccc4)nc32)[C@H](O)[C@@H]1O`: the results for the IC50 (in assay [1]; in the assay on Plasmodium falciparum) were 24.1 µM and 1.76 µM, respectively.

On to `OC[C@H]1O[C@@H](n2cnc3c(NCc4cccc(I)c4)nc(NCCc4cnc[nH]4)nc32)[C@H](O)[C@@H]1O`, for which the IC50 with Trypanosoma cruzi was less than 30 µM; with Leishmania donovani, less than 30 µM; in assay [1], 42.9 µM; in the assay on Plasmodium falciparum it was more than 10 µM.

Take `OC[C@H]1O[C@@H](n2cnc3c(NCc4cccc(I)c4)nc(NC4CCCC4)nc32)[C@H](O)[C@@H]1O`: the IC50 was 51.7 µM in the assay with L6; less than 30 µM with Trypanosoma cruzi; less than 30 µM with Leishmania donovani; 5.44 µM in assay [1]; more than 10 µM in the assay with Plasmodium falciparum.

Regarding `C[C@@H]1CC[C@H]2[C@@H](C)C(=O)O[C@@H]3O[C@@]4(C)CC[C@@H]1[C@]32OO4` [ARTEMISININ], the midpoint of inhibition in the assay on Plasmodium falciparum, the IC50, lay at 0.2 µM.

As to `COc1nc(NC2CCCC2)c2ncn([C@@H]3O[C@H](CO)[C@@H](O)[C@H]3O)c2n1`, the IC50 was 51.6 µM in the assay with L6; less than 30 µM in the assay on Trypanosoma cruzi; less than 30 µM in the assay on Leishmania donovani; 32.9 µM in assay [1]; more than 10 µM with Plasmodium falciparum.

Turning to `OC[C@H]1O[C@@H](n2cnc3c(NCCC(c4ccccc4)c4ccccc4)nc(NCc4cccc5ccccc45)nc32)[C@H](O)[C@@H]1O`, the IC50 came to 17.3 µM in assay [1] and 1.56 µM in the assay on Plasmodium falciparum.

Regarding `OC[C@H]1O[C@@H](n2cnc3c(NC4CCCC4)nc(NC4CC4)nc32)[C@H](O)[C@@H]1O`, the IC50 is 1.43 µM in assay [1], more than 500 µM in assay [2] and more than 10 µM in the assay with Plasmodium falciparum.

For the molecule `OC[C@H]1O[C@@H](n2cnc3c(NC4CCCCCC4)nc(NC4CCCCCC4)nc32)[C@H](O)[C@@H]1O`, the IC50 in assay [1] was 29.8 µM; with Plasmodium falciparum it was 4.91 µM.

In the case of `OC[C@H]1O[C@@H](n2cnc3c(NC45CC6CC(CC(C6)C4)C5)nc(N4CCCC4)nc32)[C@H](O)[C@@H]1O`, the figures for the IC50 (in assay [1]; in the assay with Plasmodium falciparum) were 34.1 µM and 6.2 µM, respectively.

For `OC[C@H]1O[C@@H](n2cnc3c(NC4CC4)nc(NC4CC4)nc32)[C@H](O)[C@@H]1O`, the values for the IC50 (in assay [1]; in the assay with Plasmodium falciparum) were 172 µM and more than 10 µM, respectively.

Turning to `OC[C@H]1O[C@@H](n2cnc3c(NC4CC4)nc(NC4CCCC4)nc32)[C@H](O)[C@@H]1O`, the IC50 in assay [1] was 1.84 µM; in assay [2] it was more than 500 µM; with Plasmodium falciparum, more than 10 µM.

Turning to `CCCCCNc1nc(NCCCCC)c2ncn([C@@H]3O[C@H](CO)[C@@H](O)[C@H]3O)c2n1`, the IC50 in the assay with L6 is more than 200 µM; in the assay on Trypanosoma cruzi, less than 30 µM; in the assay on Leishmania donovani, less than 30 µM; in assay [1], 6.47 µM; in the assay with Plasmodium falciparum it was more than 10 µM.

`OC[C@H]1O[C@@H](n2cnc3c(NC4CCCCC4)nc(NC4CCCCC4)nc32)[C@H](O)[C@@H]1O`: the IC50 in assay [1] came out at 7.26 µM; with Plasmodium falciparum, 9.62 µM.

In the case of `OC[C@H]1O[C@@H](n2cnc3c(NCCC(c4ccccc4)c4ccccc4)nc(NC4CCCC4)nc32)[C@H](O)[C@@H]1O`, the IC50 is less than 30 µM in the assay with Trypanosoma cruzi, less than 30 µM in the assay on Leishmania donovani, 8 µM in assay [1] and 3.28 µM in the assay on Plasmodium falciparum.

On to `OC[C@H]1O[C@@H](n2cnc3c(Nc4ccccc4)nc(NCCc4cnc[nH]4)nc32)[C@H](O)[C@@H]1O`, for which the IC50 in the assay on Trypanosoma cruzi was less than 30 µM; in the assay with Leishmania donovani, less than 30 µM; in assay [1] it was 76.3 µM; in the assay on Plasmodium falciparum, more than 10 µM.

`OC[C@H]1O[C@@H](n2cnc3c(N4CCCCC4)nc(N4CCCCC4)nc32)[C@H](O)[C@@H]1O`: the IC50 is 87.2 µM in assay [1] and more than 10 µM in the assay on Plasmodium falciparum.

For the molecule `OC[C@H]1O[C@@H](n2cnc3c(NCc4cccc(I)c4)nc(NCCC4CNc5ccccc54)nc32)[C@H](O)[C@@H]1O` (stereo partly drawn), the IC50 is less than 30 µM in the assay with Trypanosoma cruzi, less than 30 µM with Leishmania donovani, 20 µM in assay [1] and more than 10 µM in the assay on Plasmodium falciparum.

In the case of `OC[C@H]1O[C@@H](n2cnc3c(NCCC(c4ccccc4)c4ccccc4)nc(NCCOCc4ccccc4)nc32)[C@H](O)[C@@H]1O`, the IC50 was less than 30 µM in the assay with Trypanosoma cruzi, less than 30 µM in the assay on Leishmania donovani, 27.7 µM in assay [1] and 3.06 µM in the assay with Plasmodium falciparum.

With `OC[C@H]1O[C@@H](n2cnc3c(NCCC(c4ccccc4)c4ccccc4)nc(NCCc4cnc[nH]4)nc32)[C@H](O)[C@@H]1O`, the IC50 with Trypanosoma cruzi was less than 30 µM; in the assay with Leishmania donovani, less than 30 µM; in assay [1], 71.5 µM; in the assay on Plasmodium falciparum it was 8.17 µM.

For the molecule `OC[C@H]1O[C@@H](n2cnc3c(NC4CCCCCC4)nc(NC4CCCC4)nc32)[C@H](O)[C@@H]1O`, the figures for the IC50 (in assay [1]; in assay [2]; with Plasmodium falciparum) were 0.71 µM, more than 500 µM and 8.95 µM, respectively.

In the case of `COc1nc(NCCC(c2ccccc2)c2ccccc2)c2ncn([C@@H]3O[C@H](CO)[C@@H](O)[C@H]3O)c2n1`, the IC50 in the assay with Trypanosoma cruzi was less than 30 µM; with Leishmania donovani, less than 30 µM; in assay [1], 36 µM; with Plasmodium falciparum, more than 10 µM.

As for `OC[C@H]1O[C@@H](n2cnc3c(Nc4ccccc4)nc(NC4CCCC4)nc32)[C@H](O)[C@@H]1O`, the IC50 in the assay with L6 was 36.3 µM; in the assay with Trypanosoma cruzi, less than 30 µM; with Leishmania donovani, less than 30 µM; in assay [1], 2.06 µM; in the assay with Plasmodium falciparum, 6.06 µM.

With `OC[C@H]1O[C@@H](n2cnc3c(NC4CCCC4)nc(NCCC4CNc5ccccc54)nc32)[C@H](O)[C@@H]1O` (stereo partly drawn), the IC50 with L6 was 48.4 µM; in the assay on Trypanosoma cruzi it was less than 30 µM; in the assay on Leishmania donovani it was less than 30 µM; in assay [1], 20.8 µM; in the assay on Plasmodium falciparum it was more than 10 µM.

On to `OC[C@H]1O[C@@H](n2cnc3c(Nc4ccccc4)nc(NCCC4CNc5ccccc54)nc32)[C@H](O)[C@@H]1O` (stereo partly drawn), for which the half-inhibitory concentration (IC50) in the assay with L6 is 13.2 µM; with Trypanosoma cruzi, less than 30 µM; with Leishmania donovani, less than 30 µM; in assay [1] it was 18.8 µM; with Plasmodium falciparum, 5.55 µM.

For the molecule `CCCNc1nc(NCCc2ccccc2)c2ncn([C@@H]3O[C@H](CO)[C@@H](O)[C@H]3O)c2n1`, the IC50 was more than 200 µM in the assay with L6; less than 30 µM in the assay with Trypanosoma cruzi; less than 30 µM in the assay on Leishmania donovani; 14.2 µM in assay [1]; more than 10 µM with Plasmodium falciparum.

For `OC(c1cc(C(F)(F)F)nc2c(C(F)(F)F)cccc12)C1CCCCN1` (stereo not drawn) [MEFLOQUINE], the results for the IC50 in the assay with L6, with Trypanosoma cruzi and with Leishmania donovani were 4.76 µM, less than 30 µM and less than 30 µM, respectively.

For `OC[C@H]1O[C@@H](n2cnc3c(NCCC4CNc5ccccc54)nc(NCCC4CNc5ccccc54)nc32)[C@H](O)[C@@H]1O` (stereo partly drawn), the results for the IC50 (in assay [1]; in the assay on Plasmodium falciparum) were 26.5 µM and 2.46 µM, respectively.

For orientation: IC50 means the concentration needed to halve the response being measured. Higher therefore signals a need for much substance.

These data come from ChEMBL document CHEMBL1137633, “2,N6-disubstituted adenosine analogs with antitrypanosomal and antimalarial activities” (Antimicrob Agents Chemother, 2007).
